Compound activity as filed in PubChem.
S100A4 inh HTS – S100A4-myosin IIA interaction inhibition; S100A4/TAMRA-MyoIIA peptide fluorescence polarization; inhibition, % at 10.7 µM; 360,000 compounds, 0.14% hits;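 active = mean inhibition of at least 70% across replicates, with every replicate also reaching that level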
Target sequence (P26447 whole entry, looked up): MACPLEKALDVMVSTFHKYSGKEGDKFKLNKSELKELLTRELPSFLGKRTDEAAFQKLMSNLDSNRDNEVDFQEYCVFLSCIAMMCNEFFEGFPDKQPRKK
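assay system = human S100A4 monomer with TAMRA-labelled myosin IIA peptide | also added = labelled myosin peptide probe, 5 nM | incubation = 5 min between mix addition and reading | control set = DMSO and TFP controls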
dFosB activator – activators of mouse delta FosB homodimer | P13346 | purified delta FosB, TAMRA-CDK5 oligo fluorescence polarization; percent of positive-control signal above neutral wells | 340,000 compounds, 0.99% hits | activation, % at 25 µM | AID 493131;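 active = mean activation above about 17%, with every replicate also reaching it, limit read from the data, passing the limit was not always enough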
Target sequence (P13346 whole entry, looked up): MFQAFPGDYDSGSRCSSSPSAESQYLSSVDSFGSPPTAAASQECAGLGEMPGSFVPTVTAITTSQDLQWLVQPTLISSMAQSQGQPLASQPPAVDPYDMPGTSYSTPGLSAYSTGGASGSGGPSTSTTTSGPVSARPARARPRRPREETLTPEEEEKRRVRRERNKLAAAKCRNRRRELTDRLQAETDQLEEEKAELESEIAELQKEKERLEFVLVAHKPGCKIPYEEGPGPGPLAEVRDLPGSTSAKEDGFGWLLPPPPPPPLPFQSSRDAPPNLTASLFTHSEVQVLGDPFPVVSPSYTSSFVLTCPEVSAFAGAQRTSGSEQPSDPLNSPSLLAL
FGF22 binding – FGF22 (human) thermal shift binding; Q9HCT0; recombinant FGF22 thermal shift, SYPRO orange fluorescence; percent of sucrose octasulfate shift, DMSO zero; activity (Tm shift, normalised), % at 9.99 µM; 340,000 compounds, 1.5% hits; AID 651658;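 active = mean Tm shift, scaled 0 neutral to 100 positive control, at about 1.3% or above, every replicate too, limit read from the data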
Target sequence (Q9HCT0 whole entry, looked up): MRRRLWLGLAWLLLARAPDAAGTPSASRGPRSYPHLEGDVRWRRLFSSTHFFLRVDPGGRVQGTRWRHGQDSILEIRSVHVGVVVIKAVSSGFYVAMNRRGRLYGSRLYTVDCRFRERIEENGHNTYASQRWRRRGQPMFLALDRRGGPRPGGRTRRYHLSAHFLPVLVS
CFTR F508del cor – correctors of CFTR F508del function in bronchial epithelial cells; 350,000 compounds, 0.36% hits; activity (quench increase), % at 7.58 µM; CFBE cells, YFP halide quenching; stimulated with forskolin plus potentiator P3; % fluorescence drop versus neutral controls;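 active = mean added fluorescence quench of at least 8% versus neutral control, with both replicates also reaching 8%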;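 also: cells transiently co-express mutant CFTR-F508del with the halide-sensitive YFP; corrector assay measuring rescue of mutant channel to the surface after 24 h compound exposure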
Numbers without * were called inactive; ? = inconclusive; . = not tested or not shown. Hits are enriched below; roughly 2.2% of the tested compounds scored in any of these assays.

SMILES | S100A4 inh HTS | dFosB activator | FGF22 binding | CFTR F508del cor
Cc1ccc(S(=O)(=O)NCC(=O)NCC(=O)OCC(=O)NC(=O)NC(C)(C)C)cc1C | 3.0 | -2.4 | 43.0* | -0.7
COc1ccc(C#Cc2ccc([C@H]3[C@H]4CN(C(=O)c5ccncc5)CCCCN4[C@H]3CO)cc2)cc1 | -0.8 | . | -0.9 | 9.3*
CC(C)CC#Cc1ccc2c(c1)O[C@H](CN(C)C(=O)CN(C)C)[C@@H](C)CN([C@@H](C)CO)S2(=O)=O | -10.0 | . | -0.1 | -0.6
Cn1c(CNC(=O)c2ccco2)nnc1SCC(=O)Nc1c(F)cc(F)cc1Br | -3.6 | 1.7 | 44.0* | 0.9
CCC(=O)N1[C@H](CO)[C@@H](c2ccccc2)[C@@H]1CN(C)C(=O)CN1CCOCC1 | 4.2 | . | 0.1 | -1.0
O=C(NC1CCCCCCC1O)c1ccccc1 (configuration not stated) | -15.8 | 1.1 | -0.1 | -1.4
C=CC(=O)Nc1cccc(Nc2nc(N[C@H]3CC[C@H](N(C)C)CC3)nc3c2ncn3C(C)C)c1 | . | 22.0* | . | .
C[C@H](CO)N1C[C@H](C)[C@@H](CN(C)C(=O)C2CC2)Oc2ncc(Br)cc2C1=O | . | . | . | -2.4
Cc1cc(C)c(NC(=O)CS(=O)CC(=O)N2CCN(c3ccc(F)cc3)CC2)c(C)c1 (configuration not stated) | . | -6.2 | . | .
CCCNC(=O)Cn1nc(C)n2c(cc3cc(F)ccc32)c1=O | -4.0 | -9.0 | 0.4 | 0.3
Cc1cc(C(=O)N/N=C/c2ccc([N+](=O)[O-])cc2)c2ccccc2n1 | 7.5 | 3.6 | 0.0 | 14.1*
Cc1noc(C)c1NC(=O)Nc1ccc2c(c1)C(=O)N([C@@H](C)CO)C[C@@H](C)[C@@H](CN(C)S(=O)(=O)c1cccs1)O2 | -5.5 | . | -0.7 | 1.9
O=C(O)c1cccc(NC(=S)NC(NC(=O)c2ccccc2[N+](=O)[O-])C(Cl)(Cl)Cl)c1 (configuration not stated) | -1.2 | -6.3 | 0.0 | .
NC(=O)COC(=O)/C=C/c1cccc(Br)c1 | -2.3 | 5.9 | 43.0* | 1.9
CCN(CC)CCN(C(=O)c1ccccc1OC)c1nc2ccc(F)cc2s1 | 1.5 | -12.8 | 0.0 | 1.6
C[C@H](CO)N1C[C@H](C)[C@H](CN(C)C(=O)Nc2ccc(F)cc2)Oc2c(NC(=O)NC3CCCCC3)cccc2C1=O | -1.6 | . | -0.5 | -2.4
Cc1ccc(-c2ccc([C@@H]3[C@@H](CO)N4CCCCN(S(=O)(=O)c5cccc(C)c5)C[C@H]34)cc2)cc1 | 10.6 | . | 0.0 | -1.9
O=C(CC(=O)N/N=C/c1ccc(Cl)cc1Cl)NCc1ccccc1 | -5.2 | -6.5 | . | .
CCC(CC)NC(=O)COC(=O)CCC(=O)c1cccs1 | 4.2 | -2.1 | 43.0* | -1.3
COc1ccc(C(=O)c2c(C)c3cc(C)ccc3n2CC(O)CN2CCOCC2)cc1 (configuration not stated) | -16.9 | -10.1 | 43.6* | 5.1
CC(=O)N[C@@H]1C=C[C@H](CC(=O)NCc2ccc(Cl)cc2)O[C@H]1CO | -2.6 | . | 0.1 | -1.7
O=C(O)C[C@H]1C[C@@H]2c3cc(NC(=O)Nc4ccccc4F)ccc3O[C@@H]2[C@@H](CO)O1 | 5.5 | . | 0.4 | -1.9
O=C(CN1CCN(S(=O)(=O)c2ccc(F)c(Cl)c2)CC1)N1CCc2ccccc2C1 | -3.8 | -14.1 | -0.3 | 15.9*
N#C/C(=C/c1ccccc1)C(=O)NCc1ccccc1 | -9.0 | -16.6 | 43.5* | 0.2
CN(CC(=O)NC1CCN(Cc2ccccc2)CC1)S(=O)(=O)c1ccc2c(c1)c(=O)n(C)c(=O)n2C | 2.0 | -10.1 | 43.2* | -0.7
SMILES | S100A4 inh HTS | dFosB activator | FGF22 binding | CFTR F508del cor
Cc1ccc(C)c(OCC(=O)Nc2c(C)n(C)n(-c3ccccc3)c2=O)c1 | -2.1 | -6.3 | 0.0 | 5.8
CC(C)Cc1nc2ccccc2n1CCc1ccccc1 | 2.2 | -7.1 | 43.4* | -3.0
COc1cc(OC)cc(-c2c(C#Cc3ccsc3)c3cc(-c4ccc5[nH]ccc5c4)ccc3n2C)c1 | 4.4 | 22.9* | 0.0 | 1.4
CO[C@H]1CN(C)C(=O)c2ccc(NC(=O)C3CC3)cc2OC[C@H](C)N(C(=O)CN(C)C)C[C@H]1C | 0.0 | . | 0.1 | 0.2
CCCc1cn(CC[C@H]2CC[C@H](NS(=O)(=O)c3ccccc3Cl)[C@H](CO)O2)nn1 | 8.5 | . | -0.2 | 1.8
COc1ccc(-c2csc(NC(=O)C3CC(=O)N(Cc4ccco4)C3)n2)cc1 (configuration not stated) | -3.1 | -4.3 | 42.4 | 2.0
CCN(CC)C(=O)C(=O)c1cn(CC(=O)NCC2CCCO2)c2ccccc12 (configuration not stated) | 25.4 | -3.3 | 43.9* | -2.0
O=C(Nc1cc(F)ccc1F)N1[C@@H]2CNC[C@H]1C2c1ccc(-c2ccc(F)cc2)cc1 (some centres not stated) | -15.9 | . | . | 0.8
CCCCc1nc2sc3c(=O)n(N)cnc3c2c2c1CCC2 | 4.2 | -9.8 | 43.2* | -1.6
COc1ccc(C(=O)c2cc([N+](=O)[O-])ccc2N2CCOCC2)cc1 | -3.0 | 0.4 | -0.2 | 10.8*
CCC(=O)Oc1ccc(C(=O)Nc2cccc(C(=O)NCC(C)C)c2)cc1 | 2.9 | -0.4 | 43.2* | -7.0
C[C@H](CO)N1C[C@H](C)[C@@H](CN(C)Cc2ccc(C(F)(F)F)cc2)OCCCC[C@H](C)Oc2ccc(NC(=O)NC3CCCCC3)cc2C1=O | 6.5 | . | -0.5 | -1.2
CO[C@H]1CN(C)C(=O)c2ccc(NS(=O)(=O)c3ccccc3Cl)cc2OC[C@@H](C)NC[C@H]1C | . | . | . | 1.8
COCC(=O)N1CC(=O)N2[C@H](C1)[C@@H](c1ccc(-c3ccccc3C)cc1)[C@@H]2CO | 2.8 | . | . | 2.1
Cc1ccc(/C=C2\SC(=S)N(CCC(=O)NNC(=O)c3ccc(O)cc3)C2=O)cc1 | 3.6 | 144.2* | 0.0 | 1.1
C[C@@H]1CN([C@H](C)CO)C(=O)c2cc(NC(=O)CCN3CCOCC3)ccc2O[C@H]1CN(C)C(=O)Nc1ccc(F)cc1 | 13.5 | . | 0.1 | -1.6
COc1ccc(-c2csc(NC(=S)NC(=O)/C=C/c3ccco3)n2)cc1Br | -3.0 | -5.0 | 0.0 | 9.4*
CCc1ccc(NC(=O)CSc2nc3ccsc3c(=O)n2CCCCCC(=O)O)cc1 | -1.4 | 2.1 | 43.5* | 2.9
C[C@H]1CN([C@@H](C)CO)C(=O)c2cccc(NC(=O)Nc3ccc4c(c3)OCO4)c2O[C@H]1CN(C)Cc1ccc(Oc2ccccc2)cc1 | 10.0 | . | -0.5 | 3.6
COc1cccc(-c2nc(N3CCN(C)CC3)c3ccccc3n2)c1O | 3.0 | ? | 0.2 | 14.2*
O=C(NCCc1ccncc1)Nc1ccc(F)cc1 | 103.3* | -1.4 | 0.0 | 2.9
COc1ccc(C(=O)On2c(-c3ccc(Br)cc3)nc3ccccc3c2=O)cc1 | 4.1 | -7.6 | 0.6 | -0.9
CN(C)CC(=O)N[C@H]1CC[C@H](CC(=O)NCc2ccc(Cl)cc2)O[C@@H]1CO | 63.0 | . | -0.2 | -2.3
CCc1ccccc1NC(=O)CSc1nc2n[nH]c(C)c2c(=N)n1-c1ccc(OC)cc1 | . | 14.6 | . | .
CC(=O)Nc1ccc2nc(NC(=O)COc3ccccc3C)sc2c1 | -3.1 | 20.0* | -0.1 | 1.0
CCOCCn1c(=NC(=O)/C=C/c2ccccc2Cl)sc2cc(NC(C)=O)ccc21 | . | -6.9 | . | .
CCC(=O)N1C[C@H](O)COC[C@H]2O[C@H](CC(=O)NCc3cc(F)cc(F)c3)CC[C@@H]21 | 88.4* | . | -0.5 | 0.9
